In ChEMBL document CHEMBL4321796, “Proteolysis Targeting Chimeras for the Selective Degradation of Mcl-1/Bcl-2 Derived from Nonselective Target Binding Ligands” (J Med Chem, 2019):
Active and inactive are the calls of the source. No cut-off for these calls is given here.

Key:
[1] = target: T1, Protein cereblon/Induced myeloid leukemia cell differentiation protein Mcl-1 (Homo sapiens, UniProt Q07820+Q96SW2); test: Induction of CRBN-mediated Mcl-1 degradation in human HeLa cells assessed as relative abundance at 1 uM after 12 hrs by Western blot analysis (reference value: 1); assay type: cell-based
Target sequence in this assay (Q07820 whole entry, looked up): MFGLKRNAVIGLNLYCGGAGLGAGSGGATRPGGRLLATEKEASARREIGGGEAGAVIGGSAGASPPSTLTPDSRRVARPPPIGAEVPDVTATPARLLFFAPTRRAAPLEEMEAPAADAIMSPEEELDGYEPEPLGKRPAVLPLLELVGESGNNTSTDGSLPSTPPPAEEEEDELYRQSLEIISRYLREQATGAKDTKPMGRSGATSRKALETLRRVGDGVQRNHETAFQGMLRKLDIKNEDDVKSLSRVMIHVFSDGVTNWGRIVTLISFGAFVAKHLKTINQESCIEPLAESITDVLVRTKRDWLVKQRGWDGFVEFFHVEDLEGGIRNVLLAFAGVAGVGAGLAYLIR
Target sequence in this assay (Q96SW2 whole entry, looked up): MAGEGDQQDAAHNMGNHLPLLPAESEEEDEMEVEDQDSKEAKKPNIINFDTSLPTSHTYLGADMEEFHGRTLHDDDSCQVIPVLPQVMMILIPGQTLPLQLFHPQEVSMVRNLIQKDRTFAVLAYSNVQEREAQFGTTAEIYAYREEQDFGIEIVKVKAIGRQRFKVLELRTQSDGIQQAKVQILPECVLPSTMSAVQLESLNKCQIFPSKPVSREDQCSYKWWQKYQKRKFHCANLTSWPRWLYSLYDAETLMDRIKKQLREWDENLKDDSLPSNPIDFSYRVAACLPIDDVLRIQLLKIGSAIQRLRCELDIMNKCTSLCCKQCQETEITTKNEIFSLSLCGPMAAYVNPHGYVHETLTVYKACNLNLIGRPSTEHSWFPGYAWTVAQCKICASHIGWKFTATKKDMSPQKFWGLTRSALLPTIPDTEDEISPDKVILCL

[2] = target: T1, Protein cereblon/Induced myeloid leukemia cell differentiation protein Mcl-1; test: Induction of CRBN-mediated Mcl-1 degradation in human HeLa cells assessed as relative abundance at 10 uM after 12 hrs by Western blot analysis (reference value: 1); assay type: cell-based
Target sequence in this assay (Q07820 whole entry, looked up): as the sequence (Q07820 whole entry, looked up) above
Target sequence in this assay (Q96SW2 whole entry, looked up): as the sequence (Q96SW2 whole entry, looked up) above

[3] = target: T2, Protein cereblon/Apoptosis regulator Bcl-2 (Homo sapiens, UniProt P10415+Q96SW2); test: Induction of CRBN-mediated Bcl-2 degradation in human HeLa cells assessed as reduction in Bcl-2 level at 10 uM after 12 hrs by Western blot analysis; assay type: cell-based
[4] = target: T1, Protein cereblon/Induced myeloid leukemia cell differentiation protein Mcl-1; test: Induction of CRBN-mediated Mcl-1 degradation in human HeLa cells assessed as relative abundance at 10 uM measured at 20 hrs by Western blot analysis (reference value: 1); assay type: cell-based
Procedure, shortened: (§1)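 HeLa cells in DMEM with 10% FBS, exposed to 10 µM compound over a 0–24 h time course. Mcl-1 and Bcl-2 detected by immunoblot (NP-40 lysis, BCA-equalized SDS-PAGE, PVDF, ECL) and quantified relative to DMSO control; mean ± s.d., n=3 independent samples.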
Target sequence in this assay (Q07820 whole entry, looked up): as the sequence (Q07820 whole entry, looked up) above
Target sequence in this assay (Q96SW2 whole entry, looked up): as the sequence (Q96SW2 whole entry, looked up) above

HeLa = test: Induction of CRBN-mediated tubulin degradation in human HeLa cells at 10 uM incubated for 12 hrs by Western blot analysis; assay type: cell-based
Procedure, shortened: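 HeLa cells (DMEM, 10% FBS, 37 °C, 5% CO2) treated 12 h with compound (10 µM, or 0–10 µM gradient; time course 0–24 h at 10 µM). Lysis in NP-40 buffer with protease inhibitors, equal protein loaded for SDS-PAGE and immunoblotting. Bands quantified relative to DMSO control. n=3 independent samples.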

[5] = target: T1, Protein cereblon/Induced myeloid leukemia cell differentiation protein Mcl-1; test: Induction of CRBN-mediated Mcl-1 degradation in human HeLa cells assessed as Mcl-1 removal activity measured at 12 hrs by Western blot analysis; assay type: cell-based
Target sequence in this assay (Q07820 whole entry): as the sequence (Q07820 whole entry, looked up) above
Target sequence in this assay (Q96SW2 whole entry): as the sequence (Q96SW2 whole entry, looked up) above

[6] = target: T1, Protein cereblon/Induced myeloid leukemia cell differentiation protein Mcl-1; test: Induction of CRBN-mediated Mcl-1 degradation in human HeLa cells assessed as relative abundance at 10 uM measured at 16 hrs by Western blot analysis (reference value: 1); assay type: cell-based; procedure, shortened: as §1
Target sequence in this assay (Q07820 whole entry, looked up): as the sequence (Q07820 whole entry, looked up) above
Target sequence in this assay (Q96SW2 whole entry, looked up): as the sequence (Q96SW2 whole entry, looked up) above

[7] = target: T1, Protein cereblon/Induced myeloid leukemia cell differentiation protein Mcl-1; test: Induction of CRBN-mediated Mcl-1 degradation in human HeLa cells assessed as relative abundance at 10 uM measured at 4 hrs by Western blot analysis (reference value: 1); assay type: cell-based; procedure, shortened: as §1
Target sequence in this assay (Q07820 whole entry, looked up): as the sequence (Q07820 whole entry, looked up) above
Target sequence in this assay (Q96SW2 whole entry, looked up): as the sequence (Q96SW2 whole entry, looked up) above

[8] = target: T1, Protein cereblon/Induced myeloid leukemia cell differentiation protein Mcl-1; test: Induction of CRBN-mediated Mcl-1 degradation in human K562 cells incubated for 12 hrs by Western blot analysis; assay type: cell-based
Procedure, shortened: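 K562 cells kept in RPMI1640 with 10% FBS at 37 °C, 5% CO2. After compound treatment, cells lysed in NP-40 buffer with protease inhibitors. Equal protein run on SDS-PAGE, then immunoblotted; protein levels quantified from the blots.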
Target sequence in this assay (Q07820 whole entry, looked up): as the sequence (Q07820 whole entry, looked up) above
Target sequence in this assay (Q96SW2 whole entry, looked up): as the sequence (Q96SW2 whole entry, looked up) above

[9] = target: T2, Protein cereblon/Apoptosis regulator Bcl-2; test: Induction of CRBN-mediated Bcl-2 degradation in human HeLa cells assessed as relative abundance at 10 uM measured at 4 hrs by Western blot analysis (reference value: 1); assay type: cell-based; procedure, shortened: as §1
NCI-H23 = test: Cytotoxicity against human H23 cells assessed as effect on PARP cleavage at 0.3 to 10 uM incubated for 12 hrs by Western blot analysis; assay type: functional, cell-based
Procedure, shortened: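 H23 cells grown in RPMI1640 with 10% FBS at 37°C, 5% CO2, treated 12 h over a concentration gradient. Mcl-1 and PARP cleavage read by immunoblot: NP-40 lysis buffer with protease inhibitors, BCA-normalized SDS-PAGE, PVDF, ECL detection; n=3 independent samples.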

[10] = target: T1, Protein cereblon/Induced myeloid leukemia cell differentiation protein Mcl-1; test: Protac activity at CRBN/Mcl-1 in human HeLa cell lysates assessed as ternary complex formation by Western blot analysis based pull-down assay; assay type: subcellular; conditions: Lysate
Procedure, shortened: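 HeLa lysate (25×10^6 cells, 1% Triton X-100 IP buffer), 1 mg total protein, incubated overnight with 1 µg CRBN antibody across a compound concentration gradient. Capture on protein A+G agarose, three Triton washes, boiled in loading buffer. Mcl-1, Bcl-2 and CRBN detected by immunoblotting. n=3 independent samples.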

[11] = target: T2, Protein cereblon/Apoptosis regulator Bcl-2; test: Induction of CRBN-mediated Bcl-2 degradation in human HeLa cells assessed as relative abundance at 1 uM after 12 hrs by Western blot analysis (reference value: 1); assay type: cell-based

T2 sequence (P10415 whole entry, looked up): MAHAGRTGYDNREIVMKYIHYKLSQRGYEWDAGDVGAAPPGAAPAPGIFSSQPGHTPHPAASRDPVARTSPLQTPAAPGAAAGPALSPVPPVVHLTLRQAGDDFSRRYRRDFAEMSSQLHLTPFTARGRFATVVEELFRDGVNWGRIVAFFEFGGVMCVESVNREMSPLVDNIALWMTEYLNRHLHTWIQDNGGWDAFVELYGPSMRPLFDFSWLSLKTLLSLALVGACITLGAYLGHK
T2 sequence (Q96SW2 whole entry, looked up): as the sequence (Q96SW2 whole entry, looked up) above

fold change (FC) [1]: 0.3
fold change (FC) [2]: 0.1 to 0.2
Activity [3]: inactive
fold change (FC) [4]: 0.8
DC50 [5]: 0.7 µM
fold change (FC) [6]: 0.4
fold change (FC) [7]: 1.1
Activity [8]: Active
fold change (FC) [9]: 1.1
Activity [10]: Dose-dependent effect
fold change (FC) [11]: 0.9 to 1
Structure (SMILES): O=C(CCCCC(=O)NCCN1C(=O)c2cccc3c(Sc4ccc(Br)cc4)ccc(c23)C1=O)NCCCCCCNc1cccc2c1C(=O)N(C1CCC(=O)NC1=O)C2=O (stereo not drawn)
Activity (HeLa): inactive
Activity (NCI-H23): Active
